High-throughput results (PubChem)
Compounds with a hit are over-represented: about 1.6% of the library has one in this group of screens.
PABP polyA inh: PABP poly(A) RNA binding inhibitors, primary screen, biochemical, fluorescence polarization, uHTS; Polyadenylate-binding protein 1 (Homo sapiens), P11940; calls only at 35 µM; hit rate 1% among 290,000; AID 2014, 2009;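 note: calls also rest on retests at 20 µM and on dose response follow-up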
MLLE-PAM2 inh: inhibitors of PABP1 MLLE–PAM2 peptide binding, primary screen, biochemical, fluorescence polarization, FITC-PAM2, GST-MLLE; Polyadenylate-binding protein 1 (Homo sapiens), P11940; inhibition, % at 20 µM; hit rate 0.36% among 360,000; in the data active = inhibition above about 35%, passing the limit was not always enough
RBBP9 inhibitor: human RBBP9 inhibitors, primary screen, biochemical, fluorescence polarization, FP-Rh probe, HTS; Serine hydrolase RBBP9 (Homo sapiens), O75884; recombinant RBBP9; inhibition, % at 7.94 µM; hit rate 0.2% among 220,000;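 active = inhibition above the campaign mean of all tested compounds plus 3 SD, cut at about 14% in these data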
Target sequence (O75884 whole entry, looked up): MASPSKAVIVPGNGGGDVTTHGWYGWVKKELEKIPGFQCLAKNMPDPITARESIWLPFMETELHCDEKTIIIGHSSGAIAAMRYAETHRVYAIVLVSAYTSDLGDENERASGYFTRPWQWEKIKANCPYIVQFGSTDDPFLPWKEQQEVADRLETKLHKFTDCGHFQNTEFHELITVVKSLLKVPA
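Test system: recombinant human RBBP9. Quantity: 2.5 µM RBBP9 dispensing solution, before mixing. Detection: FP readout at 525/598 nm. Reagent: Serine-hydrolase probe FP-Rh, 375 nM pre-mixing. Measure: % inhibition. Control set: DMSO-treated enzyme wells and wells lacking RBBP9. Buffer or medium: Tris-NaCl-Pluronic buffer, pH 8.0. Times: preincubation 30 min plus labeling 45 min at 25 °C.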
TCR CD3 inh: inhibitors of human TCR-CD3 interaction, primary screen, biochemical, fluorescence, TAMRA-labeled TCR probe | inhibition, % at 9.4 µM | AID 651800, 2012 | hit rate 0.37% among 360,000; in the data active = inhibition above about 19%;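 note: recombinant mutant TCR 2C K166C tagged with TAMRA read by polarization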
eIF4H inh: human eIF4H binding inhibitors, primary screen, translation initiation inhibitor project, biochemical, uHTS, fluorescence polarization. eIF4H fluorescence polarization binding assay. inhibition, % at 35 µM. hit rate 0.94% among 290,000;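 note: calls also rest on retests at 20 µM and on dose response follow-up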
Hits are given with their value; i = inactive; ? = inconclusive; nt = no result given; + = active, no number. Unless noted, the rule behind the calls is not given here.

SMILES | PABP polyA inh | MLLE-PAM2 inh | RBBP9 inhibitor | TCR CD3 inh | eIF4H inh
O=S1(=O)N[C@H](Cc2ccccc2)COc2cccc(F)c21 | nt | nt | nt | i | nt
Cc1ccc(OCC(=O)N/N=C\c2ccc(C)o2)c(C)c1 | i | i | i | i | i
CC(NS(=O)(=O)c1ccc2c(c1)OCCCO2)C(=O)O (stereo not given) | i | i | i | i | i
Oc1[nH]c(N=C2N=c3ccccc3=N2)c2ccccc12 | + | i | i | i | 80
CC(C)N(C1=N/C(=C\c2ccco2)C(=O)N1c1ccccc1)C(C)C | i | i | i | i | i
O=C(COC(=O)/C=C/c1ccco1)Nc1ncc(C(F)(F)F)cc1Cl | + | i | i | i | 88
O=C(C(=O)N1CCC(CNS(=O)(=O)c2ccc(F)cc2)CC1)c1cc2ccccc2o1 | nt | nt | nt | i | nt
COc1cc(CNc2ccc3[nH]c(=O)[nH]c3c2)ccc1OCc1ccc(F)cc1 | i | i | nt | i | i
CN1CCN(C2=C(Cl)C(=O)N(Cc3ccccc3)C2=O)CC1 | + | i | i | i | 89
CC(C)COc1ccc(-c2nn(-c3ccccc3)cc2/C=C2/SC(=S)N(CC(=O)O)C2=O)cc1 | i | i | nt | i | 93
COc1ccc(NC(=O)CCS(=O)(=O)c2ccc(Br)s2)cc1 | i | i | nt | i | 91
CCCCn1c(=O)[nH]c2nc3cc(N)ccc3nc2c1=O | i | i | i | 21 | ?
CC1(OC(=O)CCc2ccccc2)C(=O)C=C2C=C(c3ccc(C#N)cc3)N(C3CCCC3)C=C2C1=O (stereo not given) | + | i | nt | i | i
COc1ccccc1CC(=O)Nc1ccc(-c2noc(COc3ccc(Cl)c(C)c3)n2)cc1 | i | i | i | i | i
COc1cc2c(c3c1c(=O)c1cccc(F)c1n3C)C=CC(C)(C)O2 | nt | nt | nt | i | nt
CC(C)(C)c1ccc2c(c1)OC(C(=O)N/N=C\c1ccc(-c3cccc(C(=O)O)c3)o1)CO2 (stereo not given) | + | i | i | i | 73.0
COc1cccc(CNC(=O)[C@H]2CCCN2C(=O)[C@H]2CCCN2C(=O)c2ccc(Cl)cc2)c1 | nt | nt | nt | i | nt
COc1ccc(N2C(=O)c3n[nH]c(C)c3C2c2ccc(F)cc2)cc1 (stereo not given) | nt | nt | nt | i | nt
CCCS(=O)(=O)N1CCN=C1SCc1cccnc1 | i | 40 | i | i | i
C=CCN1C[C@@H](COCc2ccccc2)OCCS1(=O)=O | nt | nt | nt | i | nt
COC(=O)CCN(Cc1cccc(OC)c1OC)S(=O)(=O)c1ccccc1Br | nt | nt | nt | i | nt
CC1CCN(C(=S)c2ccc(O)cc2)CC1 | i | 37.4 | i | i | i
CCOC(=O)c1cc(-c2ccccc2)sc1NC(=O)C(C)N1C(=O)NC(C)(c2ccc(Cl)cc2)C1=O (stereo not given) | + | i | i | i | +
COc1ccccc1-c1ccc2c(c1)[C@@H]1C[C@H]3[C@@H](CN1CC2)[C@H](C)ON3C | nt | nt | nt | i | nt
O=C(O)CCCN1C(=O)/C(=C/c2ccc(-c3nc4ccccc4s3)o2)SC1=S | + | i | i | i | ?
SMILES | PABP polyA inh | MLLE-PAM2 inh | RBBP9 inhibitor | TCR CD3 inh | eIF4H inh
C[C@@H]1CN([C@H](C)CO)C(=O)CCCn2cc(nn2)CO[C@H]1CN(C)S(=O)(=O)c1ccc(Cl)cc1 | nt | nt | nt | i | nt
N#Cc1c(SCC(=O)Nc2ccccc2C(F)(F)F)sc2c(O)cc(=O)[nH]c12 | i | i | nt | i | i
CC1CCCN(C(=O)Nc2ccc([N+](=O)[O-])cc2)C1 (stereo not given) | nt | nt | nt | i | nt
CC1(C)OC(=O)C(=CNc2cccc(O)c2)C(=O)O1 | i | i | i | i | i
O=C(Cc1c[nH]c2ccccc12)Nc1ccc(Nc2cccnc2)c(-c2cccc(Cl)c2)c1 | nt | nt | nt | i | nt
O=C(OC1CCCCC1)c1ccc2c(c1)C1C=CCC1C(C(=O)O)N2 (stereo not given) | + | nt | i | nt | 92.8
COc1ccc(-n2ccnc(SCC(=O)NC3CCCC3)c2=O)cc1OC | nt | 51.3 | nt | i | nt
COc1cccc(CNC(=O)CCC2CCCN(C(=O)c3ccccc3N(C)C)C2)c1 (stereo not given) | i | i | nt | i | i
COc1ccc(-n2sc3ccc(F)cc3c2=O)cc1 | nt | 40.7 | nt | i | nt
CC(=O)c1cccc(NC(=S)NC(=O)c2ccc(C)cc2)c1 | i | i | i | i | i
O=C(O)CN1C(=O)/C(=C\c2cn(-c3ccccc3)nc2-c2ccccc2)SC1=S | i | i | nt | nt | i
Nc1nnc(CC(=O)N/N=C/c2ccc(-c3ccccc3)o2)s1 | + | i | i | i | i
COC(=O)C1=C(C)N(Cc2cccc(C(F)(F)F)c2)C(=NCc2ccc(OC)cc2)NC1c1ccc(Cl)cc1 (stereo not given) | nt | nt | nt | i | nt
N#C/C(=C/c1ccc(N2CCCCC2)o1)C(=O)Nc1ccc2ccccc2c1 | i | i | i | i | ?
C[C@@H]1CN([C@@H](C)CO)C(=O)CCCn2cc(nn2)CO[C@H]1CN(C)C(=O)Nc1ccccc1 | nt | nt | nt | i | nt
c1coc(-c2ccnc3nc(-n4cccc4)nn23)c1 | + | i | i | i | 93.9
O=C1NC(=Nc2ccc3ccccc3c2)S/C1=C/c1ccco1 | i | i | i | i | 80
COc1cccc(C2NC(=S)N(Cc3ccccc3)C(C)=C2C(C)=O)c1 (stereo not given) | nt | nt | nt | i | nt
O=C(O)COc1ccccc1/C=N/NC(=O)c1cccc(S(=O)(=O)N2CCOCC2)c1 | i | i | i | i | 2.2
CC(=O)Nc1ccc(S(=O)(=O)Nc2nnc(CC(C)(C)C)s2)cc1 | i | 42.8 | i | i | i
COc1cc(/C=C2\C(=O)N(c3ccccc3)N=C2C)ccc1Oc1ccc([N+](=O)[O-])cc1[N+](=O)[O-] | + | i | i | i | +
Oc1ccccc1-c1nnc(SCCN2CCOCC2)n1Cc1ccccc1 | i | i | i | 43 | i
COc1ccc(-c2ccnc3nc(-n4cccc4)nn23)cc1 | i | i | i | i | i
S=C(c1ccc(-c2ccc(Cl)c(Cl)c2)o1)N1CCOCC1 | i | i | i | nt | i
NS(=O)(=O)c1ccc(NC(=S)NCCc2ccccc2)cc1 | i | i | i | i | i
CSc1nc(N(C)CCO)c2sc3nc(-c4ccco4)c4c(c3c2n1)CCC4 | + | i | i | nt | 79.0
CCOC(=O)c1cc(-c2ccccc2)sc1NC(=O)C(C)C | i | i | i | i | i
CCn1cnc2c1c(=O)n(CC(=O)NCC(F)(F)F)c(=O)n2Cc1ccccc1 | + | i | i | i | 99.2
O=C(O)c1ccc2c(c1)C(=O)/C(=C/c1ccccc1)C2=O | i | 40 | i | i | i
O=C(O)CCC(=O)Nc1sc2c(c1C(=O)Nc1cccc3ccccc13)CCCCC2 | + | i | i | i | 57.5
